Values after ≈ are worked out from the molar mass of the structure shown. Active and inactive are the calls of the source. No cut-off for these calls is given here.
Experiments:
[1] = Protein binding in rat; type: ADME, organism-based; conditions: in vivo, read-out: PB (converted)
[2] = system: Mus musculus; assay: Immunomodulatory activity in po dosed BALB/C mouse assessed as induction of lymphopenia after 16 hrs; type: functional, organism-based
Summary of the method: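 Male BALB/c mice were dosed orally at 1, 3 or 10 mg/kg, or with vehicle (0.5% methylcellulose in water). Blood was sampled up to 24 h post-dose for lymphocyte counts and plasma drug levels (mean ± SD). An indirect PK/PD model was fitted to give the blood concentration suppressing lymphocytes by 50%.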

[3] = target: Sphingosine 1-phosphate receptor 3 (Homo sapiens, UniProt Q99500); assay: Agonist activity at recombinant human S1P3 receptor expressed in HEK293 cells after 2 hrs by beta-arrestin assay; type: functional, cell-based
Chain of Sphingosine 1-phosphate receptor 3 (Q99500 whole entry): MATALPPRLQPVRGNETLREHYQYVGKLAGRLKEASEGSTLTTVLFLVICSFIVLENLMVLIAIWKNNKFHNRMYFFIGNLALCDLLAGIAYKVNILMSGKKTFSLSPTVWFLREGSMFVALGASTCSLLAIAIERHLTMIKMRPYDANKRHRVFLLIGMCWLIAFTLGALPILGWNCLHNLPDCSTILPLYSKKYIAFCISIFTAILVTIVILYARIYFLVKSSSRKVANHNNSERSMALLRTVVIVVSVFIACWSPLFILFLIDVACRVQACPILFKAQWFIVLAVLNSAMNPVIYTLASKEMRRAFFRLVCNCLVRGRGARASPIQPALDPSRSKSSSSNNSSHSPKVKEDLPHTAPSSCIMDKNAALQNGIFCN

[4] = Cmax in Sprague-Dawley rat at 2 mg/kg, iv and 3 mg/kg, po; type: ADME, organism-based; conditions: in vivo
[5] = AUC (0 to last) in Sprague-Dawley rat at 2 mg/kg, iv and 3 mg/kg, po; type: ADME, organism-based; conditions: plasma
[6] = Oral bioavailability in Sprague-Dawley rat at 3 mg/kg; type: ADME, organism-based; conditions: in vivo
[7] = target: T1, Sphingosine 1-phosphate receptor 1 (Homo sapiens, UniProt P21453); assay: Agonist activity at recombinant human S1P1 receptor expressed in HEK293 cells after 2 hrs by beta-arrestin assay; type: functional, cell-based
T1 sequence (P21453 whole entry): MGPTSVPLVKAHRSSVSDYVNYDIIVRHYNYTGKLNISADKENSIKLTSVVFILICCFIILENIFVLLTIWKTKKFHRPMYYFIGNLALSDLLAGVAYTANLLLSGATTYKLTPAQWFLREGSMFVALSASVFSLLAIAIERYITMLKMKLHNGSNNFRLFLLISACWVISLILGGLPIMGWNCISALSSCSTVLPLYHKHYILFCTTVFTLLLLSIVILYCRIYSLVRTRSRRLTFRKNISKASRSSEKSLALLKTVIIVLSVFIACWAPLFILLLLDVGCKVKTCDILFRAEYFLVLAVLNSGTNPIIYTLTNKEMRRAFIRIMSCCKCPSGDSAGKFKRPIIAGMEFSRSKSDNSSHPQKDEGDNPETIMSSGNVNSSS

[8] = target: Sphingosine 1-phosphate receptor 1 (Rattus norvegicus, UniProt P48303); assay: Agonist activity at rat S1P1 receptor expressed in HEK293 cells assessed as inhibition of forskolin-stimulated cAMP production after 1 hr by HTRF assay; type: functional, cell-based
Chain of Sphingosine 1-phosphate receptor 1 (Rattus norvegicus, UniProt P48303) (P48303 whole entry): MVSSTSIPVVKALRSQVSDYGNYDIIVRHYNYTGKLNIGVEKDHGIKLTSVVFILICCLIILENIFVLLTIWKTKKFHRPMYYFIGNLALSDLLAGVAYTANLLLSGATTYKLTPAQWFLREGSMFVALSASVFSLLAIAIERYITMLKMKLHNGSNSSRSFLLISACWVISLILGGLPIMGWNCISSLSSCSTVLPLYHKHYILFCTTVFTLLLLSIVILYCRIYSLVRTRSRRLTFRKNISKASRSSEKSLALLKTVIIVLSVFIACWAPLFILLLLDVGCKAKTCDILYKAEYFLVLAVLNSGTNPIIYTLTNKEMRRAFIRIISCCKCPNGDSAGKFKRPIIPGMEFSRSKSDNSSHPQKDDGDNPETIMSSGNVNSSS

[9] = target: Voltage-gated inwardly rectifying potassium channel KCNH2 (Homo sapiens, UniProt Q12809); assay: Displacement of [3H]astemizole from human ERG
[10] = system: Mus musculus; assay: Immunomodulatory activity BALB/C mouse assessed as induction of lymphopenia at 0.3 to 3 mg/kg, po after 24 hrs; type: functional, organism-based; conditions: 1 to 10 mg/kg, in the assay text read “1 to 10 mg/kg” for “0.3 to 3 mg/kg”
[11] = target: T1, Sphingosine 1-phosphate receptor 1; assay: Agonist activity at human S1P1 receptor expressed in HEK293 cells assessed as inhibition of forskolin-stimulated cAMP production after 1 hr by HTRF assay; type: functional, cell-based
Summary of the method: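 Human S1P₁ cAMP HTRF read-out; each EC₅₀ is the mean of three or more replicates.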

[12] = system: Salmonella typhimurium; assay: Mutagenic activity in Salmonella Typhimurium TA100 by Ames test in absence of S9 fraction; type: toxicity, organism-based; conditions: salmonella enterica subsp. enterica serovar typhimurium
[13] = target: hERG (KCNH2) (Homo sapiens, UniProt Q12809); assay: Inhibition of human ERG at 3 uM by patch clamp assay
[14] = target: Sphingosine 1-phosphate receptor 1 (Mus musculus, UniProt O08530); assay: Agonist activity at mouse S1P1 receptor expressed in HEK293 cells assessed as inhibition of forskolin-stimulated cAMP production after 1 hr by HTRF assay; type: functional, cell-based
Chain of Sphingosine 1-phosphate receptor 1 (Mus musculus, UniProt O08530) (O08530 whole entry): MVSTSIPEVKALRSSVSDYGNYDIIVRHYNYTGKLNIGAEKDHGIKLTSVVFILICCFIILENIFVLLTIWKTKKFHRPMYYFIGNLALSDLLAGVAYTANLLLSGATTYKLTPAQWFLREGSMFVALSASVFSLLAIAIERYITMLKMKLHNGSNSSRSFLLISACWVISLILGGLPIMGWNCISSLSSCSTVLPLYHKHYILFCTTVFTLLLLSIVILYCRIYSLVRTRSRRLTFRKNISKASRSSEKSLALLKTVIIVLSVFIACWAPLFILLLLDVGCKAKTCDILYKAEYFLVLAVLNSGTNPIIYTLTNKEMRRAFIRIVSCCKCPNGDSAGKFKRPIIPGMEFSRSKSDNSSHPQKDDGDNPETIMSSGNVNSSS

[15] = Protein binding in human; type: ADME, organism-based; conditions: in vivo, read-out: PB (converted)
[16] = target: Cytochrome P450 2C9 (Homo sapiens, UniProt P11712); assay: Inhibition of CYP2C9; type: ADME
Chain of Cytochrome P450 2C9 (P11712 whole entry): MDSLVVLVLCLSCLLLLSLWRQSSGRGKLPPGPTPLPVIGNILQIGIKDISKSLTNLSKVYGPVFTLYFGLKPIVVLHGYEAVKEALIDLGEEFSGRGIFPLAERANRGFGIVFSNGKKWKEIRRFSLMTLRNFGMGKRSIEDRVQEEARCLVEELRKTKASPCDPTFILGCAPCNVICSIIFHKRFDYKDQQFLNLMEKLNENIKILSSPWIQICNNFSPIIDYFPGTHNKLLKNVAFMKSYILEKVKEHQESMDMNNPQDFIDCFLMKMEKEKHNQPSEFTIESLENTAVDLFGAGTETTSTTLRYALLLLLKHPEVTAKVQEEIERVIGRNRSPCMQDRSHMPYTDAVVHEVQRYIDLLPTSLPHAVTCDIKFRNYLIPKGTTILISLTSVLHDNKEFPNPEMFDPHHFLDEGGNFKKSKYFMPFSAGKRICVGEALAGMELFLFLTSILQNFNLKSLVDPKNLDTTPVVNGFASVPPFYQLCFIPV

[17] = system: Salmonella typhimurium; assay: Mutagenic activity in Salmonella Typhimurium TA98 by Ames test in presence of S9 fraction; type: toxicity, organism-based; conditions: salmonella enterica subsp. enterica serovar typhimurium
[18] = target: Sphingosine 1-phosphate receptor 5 (Homo sapiens, UniProt Q9H228); assay: Agonist activity at recombinant human S1P5 receptor expressed in HEK293 cells after 2 hrs by beta-arrestin assay; type: functional, cell-based
Chain of Sphingosine 1-phosphate receptor 5 (Q9H228 whole entry): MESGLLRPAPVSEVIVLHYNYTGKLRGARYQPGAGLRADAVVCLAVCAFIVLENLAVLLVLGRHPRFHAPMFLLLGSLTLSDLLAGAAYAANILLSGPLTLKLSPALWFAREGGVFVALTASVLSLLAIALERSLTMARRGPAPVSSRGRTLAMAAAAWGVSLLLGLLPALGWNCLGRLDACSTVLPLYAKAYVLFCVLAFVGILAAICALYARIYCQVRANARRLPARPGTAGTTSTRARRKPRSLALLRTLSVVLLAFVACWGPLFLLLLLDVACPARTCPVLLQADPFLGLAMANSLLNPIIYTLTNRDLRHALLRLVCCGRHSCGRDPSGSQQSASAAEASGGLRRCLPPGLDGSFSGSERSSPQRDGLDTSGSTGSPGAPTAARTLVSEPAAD

[19] = system: Salmonella typhimurium; assay: Mutagenic activity in Salmonella Typhimurium TA1535 by Ames test in presence of S9 fraction; type: toxicity, organism-based; conditions: salmonella enterica subsp. enterica serovar typhimurium
[20] = target: Cytochrome P450 2C19 (Homo sapiens, UniProt P33261); assay: Inhibition of CYP2C19; type: ADME
Chain of Cytochrome P450 2C19 (P33261 whole entry): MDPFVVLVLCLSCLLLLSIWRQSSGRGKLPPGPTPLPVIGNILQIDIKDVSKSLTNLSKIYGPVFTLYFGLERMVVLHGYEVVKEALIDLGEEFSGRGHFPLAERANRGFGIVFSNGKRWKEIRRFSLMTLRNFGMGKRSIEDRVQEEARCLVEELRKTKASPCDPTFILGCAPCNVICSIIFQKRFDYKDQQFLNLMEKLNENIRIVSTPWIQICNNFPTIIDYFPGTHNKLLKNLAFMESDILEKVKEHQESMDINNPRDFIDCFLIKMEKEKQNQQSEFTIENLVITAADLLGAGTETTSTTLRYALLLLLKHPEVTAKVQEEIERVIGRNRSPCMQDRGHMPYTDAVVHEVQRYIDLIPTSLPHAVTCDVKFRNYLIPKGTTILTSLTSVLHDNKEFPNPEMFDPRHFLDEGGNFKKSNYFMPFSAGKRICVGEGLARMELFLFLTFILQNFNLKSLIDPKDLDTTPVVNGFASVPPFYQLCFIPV

[21] = Clearance in Sprague-Dawley rat at 2 mg/kg, iv and 3 mg/kg, po; type: ADME, organism-based; conditions: in vivo
[22] = target: T2, Sphingosine 1-phosphate receptor 4 (Homo sapiens, UniProt O95977); assay: Agonist activity at recombinant human S1P4 receptor expressed in HEK293 cells after 2 hrs by beta-arrestin assay; type: functional, cell-based
T2 sequence (O95977 whole entry): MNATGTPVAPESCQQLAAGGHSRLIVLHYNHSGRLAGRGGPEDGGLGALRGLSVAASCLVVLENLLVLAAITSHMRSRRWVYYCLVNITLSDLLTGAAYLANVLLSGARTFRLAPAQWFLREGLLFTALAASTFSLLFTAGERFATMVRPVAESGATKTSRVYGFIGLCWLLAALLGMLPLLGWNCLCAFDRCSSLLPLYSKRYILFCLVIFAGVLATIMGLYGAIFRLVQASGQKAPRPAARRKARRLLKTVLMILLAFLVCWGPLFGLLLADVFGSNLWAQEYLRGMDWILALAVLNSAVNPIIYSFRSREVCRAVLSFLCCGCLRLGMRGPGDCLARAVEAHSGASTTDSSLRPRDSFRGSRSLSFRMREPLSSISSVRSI

[23] = target: T3, Cytochrome P450 1A2 (Homo sapiens, UniProt P05177); assay: Inhibition of CYP1A2; type: ADME
T3 sequence (P05177 whole entry): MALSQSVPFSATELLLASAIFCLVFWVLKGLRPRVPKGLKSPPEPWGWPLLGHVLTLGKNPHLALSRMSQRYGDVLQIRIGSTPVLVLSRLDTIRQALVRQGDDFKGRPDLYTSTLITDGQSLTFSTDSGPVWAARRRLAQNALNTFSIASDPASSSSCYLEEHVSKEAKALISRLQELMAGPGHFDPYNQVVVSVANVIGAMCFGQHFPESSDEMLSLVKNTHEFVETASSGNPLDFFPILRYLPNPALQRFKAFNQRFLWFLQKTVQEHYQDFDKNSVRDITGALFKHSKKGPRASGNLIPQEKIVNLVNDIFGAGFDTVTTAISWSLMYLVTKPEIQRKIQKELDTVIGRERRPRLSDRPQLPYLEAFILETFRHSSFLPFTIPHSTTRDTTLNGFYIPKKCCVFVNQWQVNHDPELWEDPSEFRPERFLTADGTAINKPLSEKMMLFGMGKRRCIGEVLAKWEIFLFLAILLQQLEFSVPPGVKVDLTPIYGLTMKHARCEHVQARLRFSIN

[24] = Tmax in Sprague-Dawley rat at 2 mg/kg, iv and 3 mg/kg, po; type: ADME, organism-based; conditions: in vivo
[25] = Metabolic stability in human liver microsomes assessed as half life; type: ADME, Microsome
[26] = target: Sphingosine 1-phosphate receptor 2 (Homo sapiens, UniProt O95136); assay: Agonist activity at recombinant human S1P2 receptor expressed in HEK293 cells after 2 hrs by beta-arrestin assay; type: functional, cell-based
Chain of Sphingosine 1-phosphate receptor 2 (O95136 whole entry): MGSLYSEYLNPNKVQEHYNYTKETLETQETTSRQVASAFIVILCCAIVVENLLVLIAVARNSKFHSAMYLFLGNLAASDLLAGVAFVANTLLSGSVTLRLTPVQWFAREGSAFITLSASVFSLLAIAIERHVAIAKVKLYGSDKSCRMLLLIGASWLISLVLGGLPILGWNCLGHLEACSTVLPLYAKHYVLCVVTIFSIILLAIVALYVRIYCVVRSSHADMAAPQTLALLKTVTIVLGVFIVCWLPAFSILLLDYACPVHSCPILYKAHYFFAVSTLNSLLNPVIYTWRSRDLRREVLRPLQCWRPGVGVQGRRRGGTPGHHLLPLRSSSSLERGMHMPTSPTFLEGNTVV

[27] = Volume of distribution at steady state in Sprague-Dawley rat at 2 mg/kg, iv and 3 mg/kg, po; type: ADME, organism-based; conditions: in vivo, read-out: Vdss
[28] = Terminal half life in mouse; type: ADME, organism-based; conditions: in vivo, read-out: beta t1/2 (converted)
[29] = system: Salmonella typhimurium; assay: Mutagenic activity in Salmonella Typhimurium TA97a by Ames test in absence of S9 fraction; type: toxicity, organism-based; conditions: salmonella enterica subsp. enterica serovar typhimurium
[30] = system: Salmonella typhimurium; assay: Mutagenic activity in Salmonella Typhimurium TA100 by Ames test in presence of S9 fraction; type: toxicity, organism-based; conditions: salmonella enterica subsp. enterica serovar typhimurium
[31] = Half life in Sprague-Dawley rat at 2 mg/kg, iv and 3 mg/kg, po; type: ADME, organism-based; conditions: in vivo
[32] = Metabolic stability in rat liver microsomes assessed as half life; type: ADME, Microsome
[33] = system: Salmonella typhimurium; assay: Mutagenic activity in Salmonella Typhimurium TA1535 by Ames test in absence of S9 fraction; type: toxicity, organism-based; conditions: salmonella enterica subsp. enterica serovar typhimurium
[34] = system: Salmonella typhimurium; assay: Mutagenic activity in Salmonella Typhimurium TA98 by Ames test in absence of S9 fraction; type: toxicity, organism-based; conditions: salmonella enterica subsp. enterica serovar typhimurium
[35] = Agonist activity at monkey S1P1 receptor expressed in HEK293 cells assessed as inhibition of forskolin-stimulated cAMP production after 1 hr by HTRF assay; type: functional, cell-based; conditions: Macaca mulatta, HEK293, 1 h
[36] = target: Cytochrome P450 3A4 (Homo sapiens, UniProt P08684); assay: Inhibition of CYP3A4; type: ADME
Chain of Cytochrome P450 3A4 (P08684 whole entry): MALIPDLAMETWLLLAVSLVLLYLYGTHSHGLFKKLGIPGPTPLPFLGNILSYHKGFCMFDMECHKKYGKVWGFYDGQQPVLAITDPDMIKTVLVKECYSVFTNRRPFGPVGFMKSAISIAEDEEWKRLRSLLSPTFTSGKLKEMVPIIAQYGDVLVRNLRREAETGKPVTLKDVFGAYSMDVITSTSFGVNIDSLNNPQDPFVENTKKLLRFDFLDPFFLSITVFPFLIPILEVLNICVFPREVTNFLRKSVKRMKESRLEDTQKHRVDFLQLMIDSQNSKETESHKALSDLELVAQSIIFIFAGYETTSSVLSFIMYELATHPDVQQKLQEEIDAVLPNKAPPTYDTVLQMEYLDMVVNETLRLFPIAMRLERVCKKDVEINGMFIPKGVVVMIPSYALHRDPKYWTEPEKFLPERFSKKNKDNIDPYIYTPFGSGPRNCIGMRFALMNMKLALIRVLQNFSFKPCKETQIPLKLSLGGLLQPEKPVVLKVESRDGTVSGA

[37] = system: Salmonella typhimurium; assay: Mutagenic activity in Salmonella Typhimurium TA97a by Ames test in presence of S9 fraction; type: toxicity, organism-based; conditions: salmonella enterica subsp. enterica serovar typhimurium
[38] = target: Cytochrome P450 2D6 (Homo sapiens, UniProt P10635); assay: Inhibition of CYP2D6; type: ADME
Chain of Cytochrome P450 2D6 (P10635 whole entry): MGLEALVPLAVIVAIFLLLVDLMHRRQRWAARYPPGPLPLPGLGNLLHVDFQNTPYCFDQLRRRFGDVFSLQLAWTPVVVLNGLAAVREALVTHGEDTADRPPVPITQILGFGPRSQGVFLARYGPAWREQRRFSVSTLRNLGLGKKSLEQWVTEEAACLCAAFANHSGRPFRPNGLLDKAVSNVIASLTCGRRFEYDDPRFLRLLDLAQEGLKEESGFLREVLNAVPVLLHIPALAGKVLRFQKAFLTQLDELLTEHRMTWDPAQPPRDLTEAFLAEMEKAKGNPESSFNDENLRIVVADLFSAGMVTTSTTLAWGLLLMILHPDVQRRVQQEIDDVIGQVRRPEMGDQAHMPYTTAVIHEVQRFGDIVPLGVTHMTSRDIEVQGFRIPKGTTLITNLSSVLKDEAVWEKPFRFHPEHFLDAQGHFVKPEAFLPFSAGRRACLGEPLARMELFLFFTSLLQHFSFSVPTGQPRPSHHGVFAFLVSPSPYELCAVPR

[39] = Agonist activity at dog S1P1 receptor expressed in HEK293 cells assessed as inhibition of forskolin-stimulated cAMP production after 1 hr by HTRF assay; type: functional, cell-based; conditions: HEK293, 1 h
[40] = system: Mus musculus; assay: Immunomodulatory activity BALB/C mouse assessed as induction of lymphopenia at 1 mg/kg, po after 5 hrs; type: functional, organism-based; parameters: dose 1 mg/kg
Summary of the method: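 Male BALB/c mice were given a single oral dose of 1.0 mg/kg or vehicle (0.5% methylcellulose). Blood lymphocytes were counted at one time point, 5 h post-dose, with n = 6 per dose group (mean ± SD). Lowering was judged relative to the vehicle group.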

[41] = Oral bioavailability in Sprague-Dawley rat at 1.5 mg/kg; type: ADME, organism-based; conditions: in vivo
[42] = Tmax in Sprague-Dawley rat at 1 mg/kg, iv and 1.5 mg/kg, po; type: ADME, organism-based; conditions: in vivo
[43] = Volume of distribution at steady state in Sprague-Dawley rat at 1 mg/kg, iv and 1.5 mg/kg, po; type: ADME, organism-based; conditions: in vivo, read-out: Vdss
[44] = Half life in Sprague-Dawley rat at 1 mg/kg, iv and 1.5 mg/kg, po; type: ADME, organism-based; conditions: in vivo
[45] = Cmax in Sprague-Dawley rat at 1 mg/kg, iv and 1.5 mg/kg, po; type: ADME, organism-based; conditions: in vivo
[46] = Clearance in Sprague-Dawley rat at 1 mg/kg, iv and 1.5 mg/kg, po; type: ADME, organism-based; conditions: in vivo
[47] = AUC (0 to last) in Sprague-Dawley rat at 1 mg/kg, iv and 1.5 mg/kg, po; type: ADME, organism-based; conditions: plasma

SMILES | EC50 [3] [nM] | EC50 [7] [nM] | EC50 [8] [nM] | IC50 [9] [nM] | EC50 [11] [nM] | Activity [12] | inhibition at 3 µM [13] [%] | EC50 [14] [nM] | fraction unbound [15] | IC50 [16] [nM] | Activity [17] | EC50 [18] [nM] | Activity [19] | IC50 [20] [nM] | EC50 [22] [nM] | IC50 [23] [nM] | half-life [25] [h] | EC50 [26] [nM] | Activity [29] | Activity [30] | further results
N#Cc1cc(OC(F)(F)F)cc(-c2nc(-c3ccc4c(c3)CCN4C(=O)CCC(=O)O)no2)c1 | > 100000 | 31 | 1 | > 100000 | 1.2 | Non-toxic | 13 | 1.1 | 0.003 | > 50000 | Non-toxic | 109 | Non-toxic | > 50000 | 1330 | > 50000 | > 1 | > 100000 | Non-toxic | Non-toxic | fraction unbound [1]: 0.007; IC50 [2]: 0.431 µg/mL (≈ 0.912 µM); Cmax [4]: 3820 ng/mL; AUC(0-t) [5]: 20200 ng·h/mL; bioavailability [6]: 32.8%; Activity [10]: inactive; clearance [21]: 0.75 mL/min/kg; Tmax [24]: 2 h; Vd [27]: 0.275 L/kg; half-life [28]: 3 h; half-life [31]: 2.9 h; half-life [32]: > 1 h; Activity [33]: Non-toxic; Activity [34]: Non-toxic; EC50 [35]: 0.8 nM; IC50 [36]: > 50000 nM; Activity [37]: Non-toxic; IC50 [38]: > 50000 nM; EC50 [39]: 0.7 nM
O=C(O)CCC(=O)N1CCc2cc(-c3noc(-c4cc(C(F)(F)F)cc(C(F)(F)F)c4)n3)ccc21 | 3100 | 39 | 1.3 | > 100000 | 4.6 | Non-toxic | < 10 | 1.4 | 0.006 | 34800 | Non-toxic | 88 | Non-toxic | > 50000 | 160 | > 50000 | > 1 | > 100000 | Non-toxic | Non-toxic | Activity [40]: Active; bioavailability [41]: 50.2%; Tmax [42]: 3 h; Vd [43]: 0.564 L/kg; half-life [44]: 8.5 h; Cmax [45]: 1740 ng/mL; clearance [46]: 0.633 mL/min/kg; half-life [32]: > 1 h; Activity [33]: Non-toxic; Activity [34]: Non-toxic; EC50 [35]: 1.1 nM; IC50 [36]: > 50000 nM; Activity [37]: Non-toxic; IC50 [38]: > 50000 nM; EC50 [39]: 1.3 nM; AUC(0-t) [47]: 16000 ng·h/mL

Source: ChEMBL document CHEMBL1914334, “Discovery and characterization of potent and selective 4-oxo-4-(5-(5-phenyl-1,2,4-oxadiazol-3-yl)indolin-1-yl)butanoic acids as S1P₁ agonists” (Bioorg Med Chem Lett, 2011)
